ChEMBL document CHEMBL5136968, “Posttranslational modifications of α-conotoxins: sulfotyrosine and C-terminal amidation stabilise structures and increase acetylcholine receptor binding” (RSC Med Chem, 2021)
Positions of bridges follow the written chain, without caps; N, C: chain ends. Non-standard residues stand in square brackets, D forms with d. Residues, ends and D or L forms follow the SMILES beside them. sY = N[C@@H](Cc1ccc(OS(=O)(=O)O)cc1)C(=O)O

Assays:
[1] = biological target: Acetylcholine-binding protein (Lymnaea stagnalis, UniProt P58154); experiment: Displacement of [3H]-epibatidine from Lymnaea stagnalis Acetylcholine-binding protein measured after 1 hr by liquid scintillation counter
Chain of Acetylcholine-binding protein (P58154 whole entry): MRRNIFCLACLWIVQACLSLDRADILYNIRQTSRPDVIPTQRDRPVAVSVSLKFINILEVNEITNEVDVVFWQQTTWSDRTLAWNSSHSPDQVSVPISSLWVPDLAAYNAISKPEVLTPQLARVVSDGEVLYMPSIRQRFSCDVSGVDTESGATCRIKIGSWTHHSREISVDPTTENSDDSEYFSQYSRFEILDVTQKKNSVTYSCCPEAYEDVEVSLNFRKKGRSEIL
In short: (§1)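 Recombinant AChBP expressed in E. coli (IPTG induction, 16 °C), coated onto wells at 1 ng μL−1. Incubated 1 h at 4 °C with [3H]-epibatidine (1 nM final) and increasing peptide in PBS with 0.05% BSA. Unbound ligand washed off; bound radioactivity counted by liquid scintillation. One-site competition fit gives Ki. Triplicate, three independent experiments; pKi as mean with 95% CI.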

[2] = biological target: Neuronal acetylcholine receptor; alpha3/beta4 (Homo sapiens, UniProt P30926+P32297); experiment: Antagonist activity at human alpha3beta4 nAChR in SH-SY5Y cells assessed as inhibition of calcium flux by FLIPR assay; type: cell-based
Chain of Neuronal acetylcholine receptor; alpha3/beta4 (P30926 whole entry): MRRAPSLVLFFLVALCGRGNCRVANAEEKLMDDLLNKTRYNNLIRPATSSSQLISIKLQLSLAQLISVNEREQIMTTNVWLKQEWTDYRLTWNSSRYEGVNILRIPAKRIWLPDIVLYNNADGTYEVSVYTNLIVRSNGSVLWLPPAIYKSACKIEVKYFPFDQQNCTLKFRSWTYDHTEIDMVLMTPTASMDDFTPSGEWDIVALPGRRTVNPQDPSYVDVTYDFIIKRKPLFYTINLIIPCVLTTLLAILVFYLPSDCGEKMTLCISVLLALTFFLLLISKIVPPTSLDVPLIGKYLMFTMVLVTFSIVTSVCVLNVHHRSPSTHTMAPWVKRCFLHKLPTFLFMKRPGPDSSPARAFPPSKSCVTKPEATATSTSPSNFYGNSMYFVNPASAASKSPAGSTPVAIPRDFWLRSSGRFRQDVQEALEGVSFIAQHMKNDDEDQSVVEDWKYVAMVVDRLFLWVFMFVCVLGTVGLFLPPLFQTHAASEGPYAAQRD
Chain of Neuronal acetylcholine receptor; alpha3/beta4 (P32297 whole entry): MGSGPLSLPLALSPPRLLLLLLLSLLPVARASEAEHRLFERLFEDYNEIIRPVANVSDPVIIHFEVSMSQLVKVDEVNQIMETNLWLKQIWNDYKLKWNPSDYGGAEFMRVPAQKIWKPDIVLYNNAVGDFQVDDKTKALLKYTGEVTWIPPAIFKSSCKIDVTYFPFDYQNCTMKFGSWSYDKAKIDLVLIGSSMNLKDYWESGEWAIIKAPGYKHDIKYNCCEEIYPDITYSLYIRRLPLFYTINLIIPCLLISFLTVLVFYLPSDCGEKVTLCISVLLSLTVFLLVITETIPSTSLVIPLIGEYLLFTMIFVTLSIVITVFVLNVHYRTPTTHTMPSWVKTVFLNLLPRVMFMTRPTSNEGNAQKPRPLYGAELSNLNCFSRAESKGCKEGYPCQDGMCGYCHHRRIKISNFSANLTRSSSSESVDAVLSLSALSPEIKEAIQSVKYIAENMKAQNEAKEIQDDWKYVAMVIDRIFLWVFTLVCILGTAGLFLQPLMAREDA
In short: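 SH-SY5Y cells (endogenous α3β4), grown in RPMI with 15% FBS, plated 100 000/well and cultured 48 h. Loaded with calcium 4 dye for 30 min at 37 °C. Peptides in PSS (pH 7.4) added 10 min before nicotine 30 μM. Fluorescence read at 470–495 nm excitation, 515–575 nm emission, every 1 s. Normalised to maximal nicotine response; four-parameter Hill fit; pIC50. Triplicate, three independent experiments.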

[3] = Displacement of [3H]-epibatidine from Aplysia californica Acetylcholine-binding protein measured after 1 hr by liquid scintillation counter; in short: as §1

| Compound | Ki [1] | IC50 [2] | pKi [3] |
| --- | --- | --- | --- |
| CSCC[C@@H]1NC(=O)[C@H](CC(N)=O)NC(=O)[C@@H]2CSSC[C@H](NC(=O)CN)C(=O)N[C@@H](CSSC[C@@H](C(N)=O)NC(=O)[C@H](Cc3ccc(O)cc3)NC(=O)[C@H](CC(=O)O)NC(=O)[C@@H]3CCCN3C(=O)[C@H](CC(N)=O)NC(=O)[C@H](CC(N)=O)NC1=O)C(=O)N[C@@H](CO)C(=O)N[C@@H](CC(=O)O)C(=O)N1CCC[C@H]1C(=O)N[C@@H](CCCNC(=N)N)C(=O)N2 (H-GCCSDPRCNMNNPDYC-NH2; disulfide 2-8, 3-16) | > 100 µM | 0.347 µM | 7.57 |
| C[C@@H]1NC(=O)[C@H](C)NC(=O)[C@@H]2CSSC[C@H](NC(=O)CNC(=O)CN)C(=O)N[C@@H](CSSC[C@@H](C(=O)O)NC(=O)[C@H](Cc3ccc(O)cc3)NC(=O)[C@H](CC(=O)O)NC(=O)[C@H](CCC(N)=O)NC(=O)[C@H](CC(N)=O)NC(=O)[C@H](CC(N)=O)NC1=O)C(=O)N[C@@H](CO)C(=O)N[C@@H](Cc1cnc[nH]1)C(=O)N1CCC[C@H]1C(=O)N[C@@H](C)C(=O)N2 | > 100 µM |  | 8 |
| CSCC[C@@H]1NC(=O)[C@H](CC(N)=O)NC(=O)[C@@H]2CSSC[C@H](NC(=O)CN)C(=O)N[C@@H](CSSC[C@@H](C(=O)O)NC(=O)[C@H](Cc3ccc(O)cc3)NC(=O)[C@H](CC(=O)O)NC(=O)[C@@H]3CCCN3C(=O)[C@H](CC(N)=O)NC(=O)[C@H](CC(N)=O)NC1=O)C(=O)N[C@@H](CO)C(=O)N[C@@H](CC(=O)O)C(=O)N1CCC[C@H]1C(=O)N[C@@H](CCCNC(=N)N)C(=O)N2 (H-GCCSDPRCNMNNPDYC-OH; disulfide 2-8, 3-16) | > 100 µM | 1.35 µM | 6 |
| CSCC[C@@H]1NC(=O)[C@H](CC(N)=O)NC(=O)[C@@H]2CSSC[C@H](NC(=O)CN)C(=O)N[C@@H](CSSC[C@@H](C(=O)O)NC(=O)[C@H](Cc3ccc(OS(=O)(=O)O)cc3)NC(=O)[C@H](CC(=O)O)NC(=O)[C@@H]3CCCN3C(=O)[C@H](CC(N)=O)NC(=O)[C@H](CC(N)=O)NC1=O)C(=O)N[C@@H](CO)C(=O)N[C@@H](CC(=O)O)C(=O)N1CCC[C@H]1C(=O)N[C@@H](CCCNC(=N)N)C(=O)N2 (H-GCCSDPRCNMNNPD[sY]C-OH; disulfide 2-8, 3-16) | > 100 µM | 0.501 µM | 6.5 |
| C[C@@H]1NC(=O)[C@H](C)NC(=O)[C@@H]2CSSC[C@H](NC(=O)CNC(=O)CN)C(=O)N[C@@H](CSSC[C@@H](C(N)=O)NC(=O)[C@H](Cc3ccc(OS(=O)(=O)O)cc3)NC(=O)[C@H](CC(=O)O)NC(=O)[C@H](CCC(N)=O)NC(=O)[C@H](CC(N)=O)NC(=O)[C@H](CC(N)=O)NC1=O)C(=O)N[C@@H](CO)C(=O)N[C@@H](Cc1cnc[nH]1)C(=O)N1CCC[C@H]1C(=O)N[C@@H](C)C(=O)N2 | 5.37 µM |  | 9.4 |
| C[C@@H]1NC(=O)[C@H](C)NC(=O)[C@@H]2CSSC[C@H](NC(=O)CNC(=O)CN)C(=O)N[C@@H](CSSC[C@@H](C(N)=O)NC(=O)[C@H](Cc3ccc(O)cc3)NC(=O)[C@H](CC(=O)O)NC(=O)[C@H](CCC(N)=O)NC(=O)[C@H](CC(N)=O)NC(=O)[C@H](CC(N)=O)NC1=O)C(=O)N[C@@H](CO)C(=O)N[C@@H](Cc1cnc[nH]1)C(=O)N1CCC[C@H]1C(=O)N[C@@H](C)C(=O)N2 | 24.5 µM |  | 8.96 |
| C[C@@H]1NC(=O)[C@H](C)NC(=O)[C@@H]2CSSC[C@H](NC(=O)CNC(=O)CN)C(=O)N[C@@H](CSSC[C@@H](C(=O)O)NC(=O)[C@H](Cc3ccc(OS(=O)(=O)O)cc3)NC(=O)[C@H](CC(=O)O)NC(=O)[C@H](CCC(N)=O)NC(=O)[C@H](CC(N)=O)NC(=O)[C@H](CC(N)=O)NC1=O)C(=O)N[C@@H](CO)C(=O)N[C@@H](Cc1cnc[nH]1)C(=O)N1CCC[C@H]1C(=O)N[C@@H](C)C(=O)N2 | > 100 µM |  | 8.66 |
| CSCC[C@@H]1NC(=O)[C@H](CC(N)=O)NC(=O)[C@@H]2CSSC[C@H](NC(=O)CN)C(=O)N[C@@H](CSSC[C@@H](C(N)=O)NC(=O)[C@H](Cc3ccc(OS(=O)(=O)O)cc3)NC(=O)[C@H](CC(=O)O)NC(=O)[C@@H]3CCCN3C(=O)[C@H](CC(N)=O)NC(=O)[C@H](CC(N)=O)NC1=O)C(=O)N[C@@H](CO)C(=O)N[C@@H](CC(=O)O)C(=O)N1CCC[C@H]1C(=O)N[C@@H](CCCNC(=N)N)C(=O)N2 (H-GCCSDPRCNMNNPD[sY]C-NH2; disulfide 2-8, 3-16) | > 100 µM | 0.0646 µM | 8.38 |
